# Calls of active or inactive are those of the source. The calls are words filed in the database; no cut-off is given here.
# How the values were obtained:
# [1] = Aqueous solubility of the compound; assay type: physicochemical; settings: buffer
# Liver = assay: Intrinsic clearance in mouse liver microsomes assessed per gram of liver at 1 uM after 60 mins at pH 7.4 by LC-MS/MS analysis; assay type: ADME, Microsome; settings: pH 7.4, 1 h
# Method in brief: (§1)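 Liver microsomes (0.5 mg protein/mL) in 50 mM potassium phosphate pH 7.4 with 1.0 μM compound at 37 °C for 60 min. Reaction started with NADP/glucose-6-phosphate/MgCl₂/G6PDH cofactor mix; solvent 1% final. LC-MS/MS read-out. CLi from first-order elimination constant by nonlinear regression, corrected for incubation volume, assuming 52.5 mg microsomal protein/g liver.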
# Plasma = assay: Plasma protein binding in mouse at 1 ug/ml after 30 mins; assay type: ADME, cell-free; settings: 0.5 h
# Method in brief: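 Ultrafiltration on mouse plasma preincubated 15 min at 37 °C, compound spiked to 1 μg/mL final. Aliquots taken at 0 and 15 min, remainder spun through a 10 kDa filter for 30 min at 37 °C, 2850 g. Filtrate deproteinized and analysed by LC-MS/MS.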
# [2] = Oral bioavailability in CD1 mouse at 25 mg/kg; assay type: ADME, organism-based; settings: in vivo
# Method in brief: (§2)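 Male CD-1 mice (N = 3 per route) dosed IV at 5 mg/kg or orally at 25 mg/kg while fasted, mostly in saline (2.5 mg/mL). Tail-vein blood taken up to 24 h, cardiac puncture at 30 h. Samples hemolyzed, protein-precipitated with acetonitrile plus internal standard, analysed by positive ESI LC-MS/MS.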
# [3] = Fraction unbound in CD1 mouse plasma at 5 mg/kg, iv; assay type: ADME, organism-based; parameters: dose 5 mg/kg, route intravenous
# Method in brief: (§3)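 Fraction unbound measured in mouse plasma by ultrafiltration at 1 μg/mL. Unbound clearance = blood clearance/fu, assuming blood/plasma ratio of 1. Blood clearance comes from male CD-1 mice dosed IV at 5 mg/kg, with tail-vein sampling up to 24 h and LC-MS/MS analysis.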
# HepG2 = assay: Cytotoxicity against human HepG2 cells after 24 hrs by MTS assay; assay type: cell-based; settings: HepG2, 24 h
# Method in brief: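 HepG2 cells kept in RPMI 1640 with 10% FBS plus antibiotics at 37 °C, 5% CO₂. 50 000 cells per well exposed to 10 two-fold serial dilutions for 24 h. MTS reagent then added for 2 h more, absorbance read at 490 nm, IC50 derived.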
# [4] = Clearance at steady state in CD1 mouse at 5 mg/kg, iv; assay type: ADME, organism-based; parameters: dose 5 mg/kg, route intravenous; settings: in vivo, read-out: CLss; method in brief: as §2
# Plasmodium berghei [5] = assay: Antimalarial activity against Plasmodium berghei KBG173 infected in mouse assessed as increase in mouse survival time at 5 mg/kg, iv BID administered on day 3, 4 and 5 post infection relative to azithromycin; assay type: functional
# Method in brief: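 Male mice (24−30 g) inoculated intraperitoneally with 5 × 10⁶ P. berghei KBG-173-infected erythrocytes; parasitemia 1.0–3.7% by day 3. IV dosing twice daily on days 3, 4 and 5 post-infection. Read-out is the survival time of the last animal alive. Mice blood-smear negative on day 31 counted as cured; mice losing ≥20% body weight sacrificed.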
# Plasmodium falciparum = assay: Antimalarial activity against mefloquine-resistant Plasmodium falciparum TM91C235 assessed as [3H]hypoxanthine incorporation after 48 hrs; assay type: functional, organism-based
# Method in brief: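 Tritiated hypoxanthine incorporation assay (Desjardins method, Milhous modification) with 48 h drug exposure. Uses P. falciparum clone TM91C235 (Southeast Asian, mefloquine-resistant). Compounds 2-fold diluted over 11 concentrations. IC50 derived by nonlinear logistic dose-response fitting, averaged where multiple runs were done.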
# [6] = Half life in CD1 mouse at 5 mg/kg, iv; assay type: ADME, organism-based; parameters: dose 5 mg/kg, route intravenous; settings: CD1, mouse, in vivo; method in brief: as §2
# Liver microsomes [7] = assay: Intrinsic clearance in human liver microsomes assessed per gram of liver at 1 uM after 60 mins at pH 7.4 by LC-MS/MS analysis; assay type: ADME, Microsome; settings: pH 7.4, 1 h; method in brief: as §1
# Liver microsomes [8] = assay: Intrinsic clearance in rat liver microsomes assessed per gram of liver at 1 uM after 60 mins at pH 7.4 by LC-MS/MS analysis; assay type: ADME, Microsome; settings: pH 7.4, 1 h; method in brief: as §1
# Mus musculus = assay: Unbound clearance in CD1 mouse at 5 mg/kg, iv; assay type: ADME, organism-based; parameters: dose 5 mg/kg, route intravenous; settings: in vivo; method in brief: as §3
# [9] = Volume of distribution at steady state in CD1 mouse at 5 mg/kg, iv; assay type: ADME, organism-based; parameters: dose 5 mg/kg, route intravenous; settings: in vivo, read-out: Vdss; method in brief: as §2
# Plasmodium berghei [10] = assay: Antimalarial activity against Plasmodium berghei KBG173 infected in mouse assessed as cured mouse at 5 mg/kg, iv BID administered on day 3, 4 and 5 post infection measured up to day 31; assay type: functional, organism-based; parameters: dose 5 mg/kg
# Method in brief: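 Male mice (24–30 g) inoculated intraperitoneally with 5 × 10⁶ P. berghei KBG-173-infected erythrocytes; parasitemia about 1.0–3.7% by day 3. Dosing twice daily on days 3–5 postinfection. Blood smears negative on day 31 counted as cured, scored as cured/total mice (5 per dose). Mice losing ≥20% body weight sacrificed.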
structure (smiles),measurement,setting,value
CC(=O)O.CC[C@H]1OC(=O)[C@H](C)[C@@H](O[C@H]2C[C@@](C)(OC)[C@@H](O)[C@H](C)O2)[C@H](C)[C@@H](O[C@@H]2O[C@H](C)C[C@H](N(C)C)[C@H]2O)[C@](C)(O)C[C@@H](C)CN(CCCNC(=O)CCc2ccccc2)[C@H](C)[C@@H](O)[C@]1(C)O,solubility,[1],>= 10 mg kg-1
CC(=O)O.CC[C@H]1OC(=O)[C@H](C)[C@@H](O[C@H]2C[C@@](C)(OC)[C@@H](O)[C@H](C)O2)[C@H](C)[C@@H](O[C@@H]2O[C@H](C)C[C@H](N(C)C)[C@H]2O)[C@](C)(O)C[C@@H](C)CN(CCCNc2ccnc3ccccc23)[C@H](C)[C@@H](O)[C@]1(C)O,solubility,[1],>= 10 mg kg-1
CC[C@H]1OC(=O)[C@H](C)[C@@H](O[C@H]2C[C@@](C)(OC)[C@@H](O)[C@H](C)O2)[C@H](C)[C@@H](O[C@@H]2O[C@H](C)C[C@H](N(C)C)[C@H]2O)[C@](C)(O)C[C@@H](C)CN(CCCNC(=O)CCc2ccccc2)[C@H](C)[C@@H](O)[C@]1(C)O [listing 1 of 2 here],CLint,Liver,< 0.6 mL/min/g
same,PPB,Plasma,43%
same,bioavailability,[2],12.7%
same,fraction unbound,[3],0.43
same,IC50,HepG2,> 50 µM
same,clearance,[4],1.4 L/h/kg
same,Survival,Plasmodium berghei [5],-12 days
same,IC50,Plasmodium falciparum,0.07 µM
same,half-life,[6],6.9 h
same,CLint,Liver microsomes [7],< 0.6 mL/min/g
same,CLint,Liver microsomes [8],< 0.6 mL/min/g
same,CL free,Mus musculus,3.24 L/h/kg
same,Vd,[9],5 L/kg
CC[C@H]1OC(=O)[C@H](C)[C@@H](O[C@H]2C[C@@](C)(OC)[C@@H](O)[C@H](C)O2)[C@H](C)[C@@H](O[C@@H]2O[C@H](C)C[C@H](N(C)C)[C@H]2O)[C@](C)(O)C[C@@H](C)CN(CCCNCc2ccnc3ccccc23)[C@H](C)[C@@H](O)[C@]1(C)O,Activity,Plasmodium berghei [10],inactive
CC[C@H]1OC(=O)[C@H](C)[C@@H](O[C@H]2C[C@@](C)(OC)[C@@H](O)[C@H](C)O2)[C@H](C)[C@@H](O[C@@H]2O[C@H](C)C[C@H](N(C)C)[C@H]2O)[C@](C)(O)C[C@@H](C)CN(CCCNc2ccnc3ccccc23)[C@H](C)[C@@H](O)[C@]1(C)O [listing 1 of 2 here],CLint,Liver,< 0.6 mL/min/g
same,PPB,Plasma,43%
same,bioavailability,[2],1.7%
same,fraction unbound,[3],0.39
same,IC50,HepG2,> 50 µM
same,clearance,[4],0.462 L/h/kg
same,Survival,Plasmodium berghei [5],3 days
same,IC50,Plasmodium falciparum,0.025 µM
same,half-life,[6],14.4 h
same,CLint,Liver microsomes [7],< 0.6 mL/min/g
same,CLint,Liver microsomes [8],< 0.6 mL/min/g
same,CL free,Mus musculus,1.2 L/h/kg
same,Vd,[9],4.9 L/kg
CC[C@H]1OC(=O)[C@H](C)[C@@H](O[C@H]2C[C@@](C)(OC)[C@@H](O)[C@H](C)O2)[C@H](C)[C@@H](O[C@@H]2O[C@H](C)C[C@H](N(C)C)[C@H]2O)[C@](C)(O)C[C@@H](C)CN(CCCNc2ccnc3ccccc23)[C@H](C)[C@@H](O)[C@]1(C)O [listing 2 of 2 here],Activity,Plasmodium berghei [10],inactive
CC[C@H]1OC(=O)[C@H](C)[C@@H](O[C@H]2C[C@@](C)(OC)[C@@H](O)[C@H](C)O2)[C@H](C)[C@@H](O[C@@H]2O[C@H](C)C[C@H](N(C)C)[C@H]2O)[C@](C)(O)C[C@@H](C)CN(CCCNc2ccnc3cc(Cl)ccc23)[C@H](C)[C@@H](O)[C@]1(C)O,CLint,Liver,< 0.6 mL/min/g
same,PPB,Plasma,43%
same,bioavailability,[2],20.4%
same,fraction unbound,[3],0.42
same,IC50,HepG2,30 µM
same,clearance,[4],0.24 L/h/kg
same,Survival,Plasmodium berghei [5],9 days
same,IC50,Plasmodium falciparum,0.022 µM
same,half-life,[6],17.8 h
same,CLint,Liver microsomes [7],< 0.6 mL/min/g
same,CLint,Liver microsomes [8],< 0.6 mL/min/g
same,CL free,Mus musculus,0.57 L/h/kg
same,Vd,[9],2.9 L/kg
CC(=O)O.CC[C@H]1OC(=O)[C@H](C)[C@@H](O[C@H]2C[C@@](C)(OC)[C@@H](O)[C@H](C)O2)[C@H](C)[C@@H](O[C@@H]2O[C@H](C)C[C@H](N(C)C)[C@H]2O)[C@](C)(O)C[C@@H](C)CN(CCC(=O)N[C@H](C)c2cccc3ccccc23)[C@H](C)[C@@H](O)[C@]1(C)O,solubility,[1],>= 10 mg kg-1
CC[C@H]1OC(=O)[C@H](C)[C@@H](O[C@H]2C[C@@](C)(OC)[C@@H](O)[C@H](C)O2)[C@H](C)[C@@H](O[C@@H]2O[C@H](C)C[C@H](N(C)C)[C@H]2O)[C@](C)(O)C[C@@H](C)CN(CCC(=O)N[C@H](C)c2cccc3ccccc23)[C@H](C)[C@@H](O)[C@]1(C)O,Activity,Plasmodium berghei [10],inactive
CC[C@H]1OC(=O)[C@H](C)[C@@H](O[C@H]2C[C@@](C)(OC)[C@@H](O)[C@H](C)O2)[C@H](C)[C@@H](O[C@@H]2O[C@H](C)C[C@H](N(C)C)[C@H]2O)[C@](C)(O)C[C@@H](C)CN(CCCNc2cc(C)nc3ccc(OC)cc23)[C@H](C)[C@@H](O)[C@]1(C)O,IC50,HepG2,> 50 µM
same,IC50,Plasmodium falciparum,0.854 µM
CC(=O)O.CC[C@H]1OC(=O)[C@H](C)[C@@H](O[C@H]2C[C@@](C)(OC)[C@@H](O)[C@H](C)O2)[C@H](C)[C@@H](O[C@@H]2O[C@H](C)C[C@H](N(C)C)[C@H]2O)[C@](C)(O)C[C@@H](C)CN(CCCNCc2ccnc3ccccc23)[C@H](C)[C@@H](O)[C@]1(C)O,solubility,[1],>= 10 mg kg-1
CC[C@H]1OC(=O)[C@H](C)[C@@H](O[C@H]2C[C@@](C)(OC)[C@@H](O)[C@H](C)O2)[C@H](C)[C@@H](O[C@@H]2O[C@H](C)C[C@H](N(C)C)[C@H]2O)[C@](C)(O)C[C@@H](C)CN(CCCNC(=O)CCc2ccccc2)[C@H](C)[C@@H](O)[C@]1(C)O [listing 2 of 2 here],Activity,Plasmodium berghei [10],inactive
CC[C@H]1OC(=O)[C@H](C)[C@@H](O[C@H]2C[C@@](C)(OC)[C@@H](O)[C@H](C)O2)[C@H](C)[C@@H](O[C@@H]2O[C@H](C)C[C@H](N(C)C)[C@H]2O)[C@](C)(O)C[C@@H](C)CN(CCC(=O)NCCCCc2ccccc2)[C@H](C)[C@@H](O)[C@]1(C)O,IC50,HepG2,40 µM
same,IC50,Plasmodium falciparum,0.162 µM
CC(=O)O.CC[C@H]1OC(=O)[C@H](C)[C@@H](O[C@H]2C[C@@](C)(OC)[C@@H](O)[C@H](C)O2)[C@H](C)[C@@H](O[C@@H]2O[C@H](C)C[C@H](N(C)C)[C@H]2O)[C@](C)(O)C[C@@H](C)CN(CCCNc2ccnc3cc(Cl)ccc23)[C@H](C)[C@@H](O)[C@]1(C)O,solubility,[1],>= 10 mg kg-1
CC[C@H]1OC(=O)[C@H](C)[C@@H](O)[C@H](C)[C@@H](O[C@@H]2O[C@H](C)C[C@H](N(C)C)[C@H]2O)[C@](C)(O)C[C@@H](C)CN(CCCNCc2cccc3ccccc23)[C@H](C)[C@@H](O)[C@]1(C)O,IC50,HepG2,38 µM
same,IC50,Plasmodium falciparum,0.055 µM
CC[C@H]1OC(=O)[C@H](C)[C@@H](O[C@H]2C[C@@](C)(OC)[C@@H](O)[C@H](C)O2)[C@H](C)[C@@H](O[C@@H]2O[C@H](C)C[C@H](N(C)C)[C@H]2O)[C@](C)(O)C[C@@H](C)CN(CCCNc2ncnc3[nH]cnc23)[C@H](C)[C@@H](O)[C@]1(C)O,IC50,HepG2,> 50 µM
same,IC50,Plasmodium falciparum,> 6.4 µM
CC[C@H]1OC(=O)[C@H](C)[C@@H](O[C@H]2C[C@@](C)(OC)[C@@H](O)[C@H](C)O2)[C@H](C)[C@@H](O[C@@H]2O[C@H](C)C[C@H](N(C)C)[C@H]2O)[C@](C)(O)C[C@@H](C)CN(CCCNCCCc2ccccc2)[C@H](C)[C@@H](O)[C@]1(C)O,IC50,HepG2,40 µM
same,IC50,Plasmodium falciparum,0.106 µM
CC[C@H]1OC(=O)[C@H](C)[C@@H](O)[C@H](C)[C@@H](O[C@@H]2O[C@H](C)C[C@H](N(C)C)[C@H]2O)[C@](C)(O)C[C@@H](C)CN(CCCNCc2cccnc2)[C@H](C)[C@@H](O)[C@]1(C)O,IC50,HepG2,> 50 µM
same,IC50,Plasmodium falciparum,2.51 µM

# From ChEMBL document CHEMBL2029228, “Antimalarial activity of 9a-N substituted 15-membered azalides with improved in vitro and in vivo activity over azithromycin” (J Med Chem, 2012)
